≈ marks a conversion by molar mass, not a printed value.
How the values were obtained:
[1] = test system: Staphylococcus epidermidis; assay: Antibacterial activity against Staphylococcus epidermidis ATCC 12228 assessed as diameter of inhibition zone by CLSI based disc-diffusion method; assay type: functional
In short: (§1)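 Strains were stored at −80 °C, then subcultured twice on tryptic soy agar for 24–48 h at 30 °C before the disc-diffusion test. The result was recorded as the inhibition-zone diameter.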

Bacillus subtilis = assay: Antibacterial activity against Bacillus subtilis ATCC 6633 assessed as diameter of inhibition zone by CLSI based disc-diffusion method; assay type: functional; in short: as §1
Enterococcus faecalis = assay: Antibacterial activity against Enterococcus faecalis ATCC 29212 assessed as diameter of inhibition zone by CLSI based disc-diffusion method; assay type: functional; in short: as §1
[2] = Selectivity ratio of IC50 for cytotoxicity against human MRC5 cells assessed as inhibition of cell growth to MIC for antibacterial activity against methicillin-resistant Staphylococcus aureus ATCC 43300 assessed as inhibition of microbial growth; assay type: toxicity, cell-based
[3] = Selectivity ratio of IC50 for cytotoxicity against human MRC5 cells assessed as inhibition of cell growth to MIC for antibacterial activity against methicillin-resistant Staphylococcus aureus NMI 1576 K assessed as inhibition of microbial growth by broth-microdilution method; assay type: toxicity, cell-based
[4] = Selectivity ratio of IC50 for cytotoxicity against human MRC5 cells assessed as inhibition of cell growth to MIC for antibacterial activity against methicillin-resistant Staphylococcus aureus NMI 1712 K assessed as inhibition of microbial growth by broth-microdilution method; assay type: toxicity, cell-based
[5] = Selectivity ratio of IC50 for cytotoxicity against human MRC5 cells assessed as inhibition of cell growth to MIC for antibacterial activity against methicillin-resistant Staphylococcus aureus NMI 664 K assessed as inhibition of microbial growth by broth-microdilution method; assay type: toxicity, cell-based
[6] = Selectivity ratio of IC50 for cytotoxicity against human MRC5 cells assessed as inhibition of cell growth to MIC for antibacterial activity against methicillin-resistant Staphylococcus aureus NMI 1991 K assessed as inhibition of microbial growth by broth-microdilution method; assay type: toxicity, cell-based
[7] = Selectivity ratio of IC50 for cytotoxicity against human MRC5 cells assessed as inhibition of cell growth to MIC for antibacterial activity against methicillin-resistant Staphylococcus aureus NMI 2541 K assessed as inhibition of microbial growth by broth-microdilution method; assay type: toxicity, cell-based
Staphylococcus aureus = assay: Antibacterial activity against methicillin-resistant Staphylococcus aureus ATCC 43300 assessed as diameter of inhibition zone by CLSI based disc-diffusion method; assay type: functional
In short: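 Disc-diffusion on standard strain subcultured twice on tryptic soy agar (24–48 h, 30 °C) after storage at −80 °C; inhibition zone diameter read; linezolid disc (0.03 mg) as reference.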

Candida albicans = assay: Antifungal activity against Candida albicans ATCC 90028 assessed as fungal growth inhibition by broth-microdilution method; assay type: functional
In short: (§2)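 Yeasts were stored at −80 °C and subcultured twice on Sabouraud dextrose agar (24–48 h, 30 °C) to confirm viability. Growth inhibition was then measured as MIC by broth microdilution.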

Pichia kudriavzevii = assay: Antifungal activity against Candida krusei ATCC 6258 assessed as fungal growth inhibition by broth-microdilution method; assay type: functional; in short: as §2
Candida tropicalis [8] = assay: Antifungal activity against Candida tropicalis IBA 171 assessed as fungal growth inhibition by broth-microdilution method; assay type: functional; in short: as §2
Candida tropicalis [9] = assay: Antifungal activity against Candida tropicalis ATCC 750 assessed as fungal growth inhibition by broth-microdilution method; assay type: functional; in short: as §2
Saccharomyces cerevisiae = assay: Antifungal activity against Saccharomyces cerevisiae ATCC 9763 assessed as fungal growth inhibition by broth-microdilution method; assay type: functional; in short: as §2
[10] = test system: Meyerozyma guilliermondii; assay: Antifungal activity against Candida guilliermondii IBA 155 assessed as fungal growth inhibition by broth-microdilution method; assay type: functional; in short: as §2
Candida parapsilosis = assay: Antifungal activity against Candida parapsilosis ATCC 22019 assessed as fungal growth inhibition by broth-microdilution method; assay type: functional; settings: Lodderomyces parapsilosis; in short: as §2
Enterococcus faecium = assay: Antibacterial activity against Enterococcus faecium ATCC 6057 assessed as diameter of inhibition zone by CLSI based disc-diffusion method; assay type: functional; in short: as §1

Structure (SMILES): C[Si]1(C)OB(O)c2cc(F)c(SCCC(=O)N3CCOCC3)c(F)c21
- diameter of the inhibition zone (DIZ) [1]: 19 mm
- diameter of the inhibition zone (DIZ) (Bacillus subtilis): 14 mm

Structure (SMILES): CC(=O)CSc1ccc2c(c1F)[Si](C)(C)OB2O
- diameter of the inhibition zone (DIZ) (Enterococcus faecalis): 16 mm
- selectivity ratio [2]: > 32
- selectivity ratio [3]: > 32
- selectivity ratio [4]: > 32
- diameter of the inhibition zone (DIZ) [1]: 23 mm
- diameter of the inhibition zone (DIZ) (Bacillus subtilis): 24 mm
- selectivity ratio [5]: > 32
- selectivity ratio [6]: > 32
- selectivity ratio [7]: > 32

Structure (SMILES): C[Si]1(C)OB(O)c2cc(F)c(S(=O)(=O)N3CCOCC3)c(F)c21
- diameter of the inhibition zone (DIZ) (Bacillus subtilis): 12 mm

Structure (SMILES): C[Si]1(C)OB(O)c2cc(F)c(S(=O)(=O)Nc3ccc(F)cc3)c(F)c21
- selectivity ratio [2]: 0.7
- diameter of the inhibition zone (DIZ) (Staphylococcus aureus): 16 mm
- diameter of the inhibition zone (DIZ) [1]: 19 mm

Structure (SMILES): C[Si]1(C)OB(O)c2cc(F)c(SCCC(=O)Nc3ncccn3)c(F)c21
- diameter of the inhibition zone (DIZ) (Enterococcus faecalis): 13 mm
- diameter of the inhibition zone (DIZ) (Staphylococcus aureus): 12 mm
- diameter of the inhibition zone (DIZ) [1]: 11 mm
- diameter of the inhibition zone (DIZ) (Bacillus subtilis): 15 mm

Structure (SMILES): C[Si]1(C)OB(O)c2cc(F)c(SC3CC(=O)N(c4ccc(F)cc4)C3=O)c(F)c21 (stereo not drawn)
- MIC (Candida albicans): > 12.5 µg/mL
- MIC (Pichia kudriavzevii): > 12.5 µg/mL
- selectivity ratio [2]: 2.7
- MIC (Candida tropicalis [8]): > 12.5 µg/mL
- MIC (Candida tropicalis [9]): > 12.5 µg/mL
- MIC (Saccharomyces cerevisiae): 6.25 µg/mL (≈ 14.3 µM)
- diameter of the inhibition zone (DIZ) (Staphylococcus aureus): 24 mm
- MIC [10]: > 12.5 µg/mL
- MIC (Candida parapsilosis): > 12.5 µg/mL

Structure (SMILES): C[Si]1(C)OB(O)c2cc(F)c(S(=O)(=O)Cl)c(F)c21
- diameter of the inhibition zone (DIZ) [1]: 13 mm
- diameter of the inhibition zone (DIZ) (Bacillus subtilis): 15 mm

Structure (SMILES): C[Si]1(C)OB(O)c2ccc(SC3CC(=O)N(c4ccc(F)cc4)C3=O)c(F)c21 (stereo not drawn)
- MIC (Candida albicans): > 12.5 µg/mL
- MIC (Pichia kudriavzevii): > 12.5 µg/mL
- diameter of the inhibition zone (DIZ) (Enterococcus faecalis): 20 mm
- selectivity ratio [2]: 5.8
- MIC (Candida tropicalis [8]): > 12.5 µg/mL
- MIC (Candida tropicalis [9]): > 12.5 µg/mL
- MIC (Saccharomyces cerevisiae): 6.25 µg/mL (≈ 14.9 µM)
- diameter of the inhibition zone (DIZ) (Staphylococcus aureus): 21 mm
- MIC [10]: > 12.5 µg/mL
- diameter of the inhibition zone (DIZ) [1]: 21 mm
- diameter of the inhibition zone (DIZ) (Enterococcus faecium): 22 mm
- MIC (Candida parapsilosis): > 12.5 µg/mL

Structure (SMILES): C[Si]1(C)OB(O)c2ccc(SCCS(=O)(=O)c3ccccc3)c(F)c21
- diameter of the inhibition zone (DIZ) (Enterococcus faecalis): 15 mm
- diameter of the inhibition zone (DIZ) [1]: 22 mm
- diameter of the inhibition zone (DIZ) (Bacillus subtilis): 21 mm

Structure (SMILES): COC(=O)CCSc1ccc2c(c1F)[Si](C)(C)OB2O
- diameter of the inhibition zone (DIZ) (Staphylococcus aureus): 24 mm
- diameter of the inhibition zone (DIZ) [1]: 22 mm
- diameter of the inhibition zone (DIZ) (Bacillus subtilis): 23 mm

Structure (SMILES): C[Si]1(C)OB(O)c2cc(F)c(SC3CC(=O)N(c4ccc(Br)c(C(F)(F)F)c4)C3=O)c(F)c21 (stereo not drawn)
- MIC (Candida albicans): > 12.5 µg/mL
- MIC (Pichia kudriavzevii): > 12.5 µg/mL
- diameter of the inhibition zone (DIZ) (Enterococcus faecalis): 18 mm
- selectivity ratio [2]: 1.5
- MIC (Candida tropicalis [8]): > 12.5 µg/mL
- MIC (Candida tropicalis [9]): > 12.5 µg/mL
- MIC [10]: > 12.5 µg/mL
- diameter of the inhibition zone (DIZ) [1]: 18 mm
- diameter of the inhibition zone (DIZ) (Enterococcus faecium): 18 mm
- MIC (Candida parapsilosis): > 12.5 µg/mL

Structure (SMILES): C[Si]1(C)OB(O)c2cc(F)c(SCCS(=O)(=O)c3ccccc3)c(F)c21
- diameter of the inhibition zone (DIZ) (Enterococcus faecalis): 14 mm
- selectivity ratio [2]: 19.5
- selectivity ratio [3]: 19.5
- diameter of the inhibition zone (DIZ) (Staphylococcus aureus): 28 mm
- selectivity ratio [4]: 19.5
- diameter of the inhibition zone (DIZ) (Enterococcus faecium): 15 mm
- selectivity ratio [5]: 19.5
- selectivity ratio [6]: 19.5
- selectivity ratio [7]: 19.5

Structure (SMILES): C[Si]1(C)OB(O)c2cc(F)c(S)c(F)c21
- diameter of the inhibition zone (DIZ) [1]: 24 mm
- diameter of the inhibition zone (DIZ) (Enterococcus faecium): 24 mm
- diameter of the inhibition zone (DIZ) (Bacillus subtilis): 22 mm

Structure (SMILES): C[Si]1(C)OB(O)c2ccc(S)c(F)c21
- diameter of the inhibition zone (DIZ) (Enterococcus faecium): 18 mm
- diameter of the inhibition zone (DIZ) (Bacillus subtilis): 23 mm

Structure (SMILES): C[Si]1(C)OB(O)c2cc(F)c(SCCC(N)=O)c(F)c21
- diameter of the inhibition zone (DIZ) (Enterococcus faecalis): 12 mm
- diameter of the inhibition zone (DIZ) [1]: 19 mm
- diameter of the inhibition zone (DIZ) (Enterococcus faecium): 12 mm
- diameter of the inhibition zone (DIZ) (Bacillus subtilis): 15 mm

Structure (SMILES): CC(=O)NC[C@H]1CN(c2ccc(N3CCOCC3)c(F)c2)C(=O)O1 [LINEZOLID]
- diameter of the inhibition zone (DIZ) (Enterococcus faecalis): 15 mm
- diameter of the inhibition zone (DIZ) [1]: 26 mm
- diameter of the inhibition zone (DIZ) (Enterococcus faecium): 14 mm
- diameter of the inhibition zone (DIZ) (Bacillus subtilis): 30 mm

Structure (SMILES): C[Si]1(C)OB(O)c2ccc(SCC(=O)c3ccccc3)c(F)c21
- diameter of the inhibition zone (DIZ) (Enterococcus faecalis): 17 mm
- selectivity ratio [2]: 40.4
- selectivity ratio [3]: 40.4
- selectivity ratio [4]: 40.4
- diameter of the inhibition zone (DIZ) (Enterococcus faecium): 17 mm
- selectivity ratio [5]: 40.4
- selectivity ratio [6]: 80.8
- selectivity ratio [7]: 80.8

Structure (SMILES): C[Si]1(C)OB(O)c2ccc(SC(=O)c3ccc(C(F)(F)F)cc3)c(F)c21
- MIC (Candida albicans): > 12.5 µg/mL
- MIC (Pichia kudriavzevii): > 12.5 µg/mL
- selectivity ratio [2]: 8.9
- MIC (Candida tropicalis [8]): > 12.5 µg/mL
- MIC (Candida tropicalis [9]): > 12.5 µg/mL
- MIC (Saccharomyces cerevisiae): 6.25 µg/mL (≈ 15.6 µM)
- selectivity ratio [3]: 4.5
- selectivity ratio [4]: 8.9
- MIC [10]: > 12.5 µg/mL
- diameter of the inhibition zone (DIZ) [1]: 16 mm
- diameter of the inhibition zone (DIZ) (Enterococcus faecium): 12 mm
- diameter of the inhibition zone (DIZ) (Bacillus subtilis): 15 mm
- selectivity ratio [5]: 8.9
- MIC (Candida parapsilosis): > 12.5 µg/mL
- selectivity ratio [6]: 4.5
- selectivity ratio [7]: 8.9

Structure (SMILES): Cc1cc(NC(=O)CCSc2c(F)cc3c(c2F)[Si](C)(C)OB3O)no1
- diameter of the inhibition zone (DIZ) (Enterococcus faecalis): 12 mm
- diameter of the inhibition zone (DIZ) (Staphylococcus aureus): 14 mm
- diameter of the inhibition zone (DIZ) [1]: 13 mm
- diameter of the inhibition zone (DIZ) (Enterococcus faecium): 14 mm
- diameter of the inhibition zone (DIZ) (Bacillus subtilis): 17 mm

Structure (SMILES): C[Si]1(C)OB(O)c2ccc(SC3CC(=O)N(c4ccc(Br)c(C(F)(F)F)c4)C3=O)c(F)c21 (stereo not drawn)
- MIC (Candida albicans): > 12.5 µg/mL
- MIC (Pichia kudriavzevii): > 12.5 µg/mL
- diameter of the inhibition zone (DIZ) (Enterococcus faecalis): 17 mm
- selectivity ratio [2]: 5.6
- MIC (Candida tropicalis [8]): > 12.5 µg/mL
- MIC (Candida tropicalis [9]): > 12.5 µg/mL
- MIC [10]: > 12.5 µg/mL
- MIC (Candida parapsilosis): > 12.5 µg/mL

Structure (SMILES): C[Si]1(C)OB(O)c2cc(F)c(SCCC(=O)OCCCCCC[n+]3ccccc3)c(F)c21.O=S(=O)([O-])C(F)(F)F
- diameter of the inhibition zone (DIZ) (Staphylococcus aureus): 17 mm

Structure (SMILES): C[Si]1(C)OB(O)c2cc(F)c(SCCC(=O)Nc3cnccn3)c(F)c21
- diameter of the inhibition zone (DIZ) (Enterococcus faecalis): 13 mm
- diameter of the inhibition zone (DIZ) (Staphylococcus aureus): 25 mm
- diameter of the inhibition zone (DIZ) [1]: 22 mm
- diameter of the inhibition zone (DIZ) (Enterococcus faecium): 15 mm
- diameter of the inhibition zone (DIZ) (Bacillus subtilis): 19 mm

Structure (SMILES): C[Si]1(C)OB(O)c2ccc(SCCC(=O)OCCCCCC[n+]3ccccc3)c(F)c21.O=S(=O)([O-])C(F)(F)F
- diameter of the inhibition zone (DIZ) (Enterococcus faecalis): 12 mm
- diameter of the inhibition zone (DIZ) (Staphylococcus aureus): 18 mm
- diameter of the inhibition zone (DIZ) [1]: 21 mm
- diameter of the inhibition zone (DIZ) (Enterococcus faecium): 12 mm
- diameter of the inhibition zone (DIZ) (Bacillus subtilis): 19 mm

— ChEMBL document CHEMBL5532704, “Exploiting thiol-functionalized benzosiloxaboroles for achieving diverse substitution patterns - synthesis, characterization and biological evaluation of promising antibacterial agents” (RSC Med Chem, 2024)
